In ChEMBL document CHEMBL1151981, “Bioactive pyridine-N-oxide disulfides from Allium stipitatum” (J Nat Prod, 2009):
≈ marks a conversion by molar mass, not a printed value. Calls of active or inactive are those of the source. No cut-off for these calls is given here.

Assays:
[1] = system: Mycolicibacterium fortuitum; test: Antibacterial activity against Mycobacterium fortuitum after 72 hrs; assay type: functional
Outline: (§1)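 Fast-growing mycobacteria obtained from NCTC; cultures grown on Columbia blood agar with 7% defibrinated horse blood at 37 °C for 72 h before MIC determination. Ethambutol and isoniazid served as positive controls.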

[2] = system: Mycolicibacterium smegmatis; test: Antibacterial activity against Mycobacterium smegmatis after 72 hrs; assay type: functional; outline: as §1
Mycolicibacterium phlei = test: Antibacterial activity against Mycobacterium phlei after 72 hrs; assay type: functional; outline: as §1
Staphylococcus aureus [3] = test: Antibacterial activity against Staphylococcus aureus SA1199B overexpressing NorA efflux pump after 72 hrs; assay type: functional
Staphylococcus aureus [4] = test: Antibacterial activity against tetracycline-effluxing Staphylococcus aureus XU212 after 72 hrs; assay type: functional; details: XU212, 72 h
Outline: (§2)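 S. aureus strains tested in a MIC assay; norfloxacin and oxacillin used as positive controls.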

Staphylococcus aureus [5] = test: Antibacterial activity against Staphylococcus aureus EMRSA15 after 72 hrs; assay type: functional; details: EMRSA15, 72 h; outline: as §2
[6] = system: Mycolicibacterium smegmatis; test: Antibacterial activity against Mycobacterium smegmatis mc2 2700 after 72 hrs; assay type: functional; details: mc2 2700, 72 h
[7] = system: Mycobacterium tuberculosis; test: Antibacterial activity against Mycobacterium tuberculosis H37Rv ATCC 27294 assessed as decrease in viable bacterial counts at 1.25 ug/ml after 7 days by spot-culture growth inhibition assay; assay type: functional
[8] = system: Mycobacterium tuberculosis; test: Antibacterial activity against Mycobacterium tuberculosis H37Rv ATCC 27294 assessed as decrease in viable bacterial counts at 0.01 to 5 ug/ml after 14 days by spot-culture growth inhibition assay; assay type: functional, organism-based
Outline: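 Mid-exponential cultures (BCG rotated in 7H9/ADC/Tween 80; H37Rv standing in 7H9/OADC/Tween 80) diluted to 10³ cells/mL. 5 µL spotted onto 7H10 agar with 10% OADC containing compound at 0.01, 0.1, 0.5, 1 and 5 µg/mL. Incubated at 37 °C for 14 days. MIC taken as lowest concentration with no growth; no-compound well as growth control.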

[9] = system: Mycolicibacterium smegmatis; test: Inhibition of fatty acid biosynthesis in Mycobacterium smegmatis assessed as inhibition of [14C]acetate incorporation into soluble lipid at 30 ug/ml treated 2 hrs before [14C]acetate addition measured after 2 hrs of [14C]acetate infusion by whole-cell assay; assay type: functional, organism-based
Outline: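 Replicating M. smegmatis whole cells exposed to compound at 30 µg/mL for 2 h, then [1-14C]acetate added for a further 2 h. Soluble lipids (mostly fatty acids) extracted and counts per minute compared with untreated control.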

[10] = system: Mycobacterium tuberculosis; test: Effect on trxB2 RNA expression in Mycobacterium tuberculosis H37Rv ATCC 27294 at 2 to 10 ug/ml after 6 hrs by microarray analysis; assay type: functional, organism-based
Outline: (§3)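 H37Rv grown in 7H9 with 0.2% glycerol, 0.5% BSA fraction V, 0.05% Tween 80, 0.08% NaCl and 0.2% glucose to OD650 0.3. Treated with 2, 5 or 10 µg/mL compound, or matching DMSO, for 6 h. RNA isolated, labelled cDNA hybridised to microarrays. Predictive genes found by class prediction analysis.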

[11] = system: Mycobacterium tuberculosis; test: Effect on trxC RNA expression in Mycobacterium tuberculosis H37Rv ATCC 27294 at 2 to 10 ug/ml after 6 hrs by microarray analysis; assay type: functional, organism-based; outline: as §3
[12] = system: Mycobacterium tuberculosis; test: Upregulation of clpB RNA expression in Mycobacterium tuberculosis H37Rv ATCC 27294 at 2 to 10 ug/ml after 6 hrs by microarray analysis; assay type: functional, organism-based; outline: as §3
[13] = system: Mycobacterium tuberculosis; test: Upregulation of sigH RNA expression in Mycobacterium tuberculosis H37Rv ATCC 27294 at 2 to 10 ug/ml after 6 hrs by microarray analysis; assay type: functional, organism-based; outline: as §3
[14] = system: Mycobacterium tuberculosis; test: Upregulation of dnaJ RNA expression in Mycobacterium tuberculosis H37Rv ATCC 27294 at 2 to 10 ug/ml after 6 hrs by microarray analysis; assay type: functional, organism-based; outline: as §3
[15] = system: Mycobacterium tuberculosis; test: Upregulation of dnaK RNA expression in Mycobacterium tuberculosis H37Rv ATCC 27294 at 2 to 10 ug/ml after 6 hrs by microarray analysis; assay type: functional, organism-based; outline: as §3
[16] = system: Mycobacterium tuberculosis; test: Upregulation of hsp RNA expression in Mycobacterium tuberculosis H37Rv ATCC 27294 at 2 to 10 ug/ml after 6 hrs by microarray analysis; assay type: functional, organism-based; outline: as §3
[17] = system: Mycobacterium tuberculosis; test: Upregulation of Rv0331 RNA expression in Mycobacterium tuberculosis H37Rv ATCC 27294 at 2 to 10 ug/ml after 6 hrs by microarray analysis; assay type: functional, organism-based; outline: as §3
[18] = system: Mycobacterium tuberculosis; test: Upregulation of Rv3463 RNA expression in Mycobacterium tuberculosis H37Rv ATCC 27294 at 2 to 10 ug/ml after 6 hrs by microarray analysis; assay type: functional, organism-based; outline: as §3
[19] = system: Mycobacterium tuberculosis; test: Upregulation of Rv3054c RNA expression in Mycobacterium tuberculosis H37Rv ATCC 27294 at 2 to 10 ug/ml after 6 hrs by microarray analysis; assay type: functional, organism-based; outline: as §3
[20] = system: Mycobacterium tuberculosis; test: Upregulation of Rv1334 RNA expression in Mycobacterium tuberculosis H37Rv ATCC 27294 at 2 to 10 ug/ml after 6 hrs by microarray analysis; assay type: functional, organism-based; outline: as §3
[21] = system: Mycobacterium tuberculosis; test: Upregulation of Rv1335 RNA expression in Mycobacterium tuberculosis H37Rv ATCC 27294 at 2 to 10 ug/ml after 6 hrs by microarray analysis; assay type: functional, organism-based; outline: as §3
Mus musculus [22] = test: Toxicity in C57BL/6 mouse assessed as lethality at 300 mg/kg administered as single dose via oral gavage for 3 days measured 2 days after final dose; assay type: organism-based; parameters: dose 300 mg/kg, route oral; details: in vivo, 48 h
Outline: (§4)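 Female C57BL/6 mice, three per dose, got a single oral gavage dose of 30, 100 or 300 mg/kg. Observed at 4 and 6 h after dosing, then twice daily for 1 week. The tabulated data describe 3-day dosing.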

Mus musculus [23] = test: Toxicity in C57BL/6 mouse assessed as lethality at 300 mg/kg administered as single dose via oral gavage for 3 days measured 3 days after final dose; assay type: organism-based; parameters: dose 300 mg/kg, route oral; details: in vivo, 72 h; outline: as §4
Mus musculus [24] = test: Toxicity in C57BL/6 mouse assessed as transient lethargy at 100 mg/kg administered as single dose via oral gavage for 3 days measured 3 days after final dose; assay type: organism-based; parameters: dose 100 mg/kg, route oral; details: in vivo, 72 h
Mus musculus [25] = test: Toxicity in C57BL/6 mouse assessed as adverse effect at 30 mg/kg administered as single dose via oral gavage for 3 days measured after 3 days post final dose; assay type: organism-based; parameters: dose 30 mg/kg, route oral; details: in vivo, 72 h
[26] = Toxicity in C57BL/6 mouse assessed as maximum tolerated dose administered as single dose via oral gavage for 3 days measured 4 hrs after final dose; assay type: organism-based; details: in vivo; outline: as §4
[27] = Toxicity in C57BL/6 mouse assessed as maximum tolerated dose administered as single dose via oral gavage for 3 days measured 6 hrs after final dose; assay type: organism-based; details: in vivo; outline: as §4
[28] = Toxicity in C57BL/6 mouse assessed as maximum tolerated dose administered as single dose via oral gavage for 3 days measured twice daily for 1 week after final dose; assay type: organism-based; details: in vivo; outline: as §4
[29] = system: Mycobacterium tuberculosis; test: Antibacterial activity against Mycobacterium tuberculosis infected in GKO C57BL/6 mouse assessed as bacterial number in lung at 30 mg/kg/day administered 14 days postinfection via oral gavage for nine consecutive days measured on day 24 postinfection; assay type: functional
Outline: (§5)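 Female GKO C57BL/6 mice, 8–10 weeks old, infected by low-dose aerosol with M. tuberculosis Erdman (50–100 CFU uptake confirmed day 1). Daily oral gavage in 0.5% methyl cellulose from day 14 for nine consecutive days; isoniazid given at 25 mg/kg/day. Five mice per group, with untreated and pretreatment controls. Lung and spleen CFU log-transformed; one-way ANOVA with Tukey test.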

[30] = system: Mycobacterium tuberculosis; test: Antibacterial activity against Mycobacterium tuberculosis infected in GKO C57BL/6 mouse assessed as bacterial number in spleen at 30 mg/kg/day administered 14 days postinfection via oral gavage for nine consecutive days measured on day 24 postinfection; assay type: functional; outline: as §5
MCF7 = test: Cytotoxicity against human MCF7 cells after 96 hrs by sulforhodamine B assay; assay type: functional, cell-based; details: MCF7, 96 h
Outline: (§6)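 SRB assay. Cells seeded at 4000/well in DMEM and allowed to attach overnight at 37 °C, 5% CO2. Exposed in quadruplicate to freshly made compound, 0.1–25 µM, for 96 h. Fixed with ice-cold 10% TCA for 30 min, stained with 0.4% SRB in 1% acetic acid for 15 min. Absorbance read at 540 nm as % of untreated control; IC50 derived from means.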

A549 = test: Cytotoxicity against human A549 cells after 96 hrs by sulforhodamine B assay; assay type: functional, cell-based; details: A549, 96 h; outline: as §6
HT-29 = test: Cytotoxicity against human HT-29 cells after 96 hrs by sulforhodamine B assay; assay type: functional, cell-based; details: HT-29, 96 h; outline: as §6
[31] = Cytotoxicity against human WI38 cells after 96 hrs by sulforhodamine B assay; assay type: cell-based; details: WI-38, 96 h; outline: as §6
[32] = system: Mycobacterium tuberculosis; test: Antibacterial activity against Mycobacterium tuberculosis infected in GKO C57BL/6 mouse assessed as bacterial number in lung at 25 mg/kg/day administered 14 days postinfection via oral gavage for nine consecutive days measured on day 24 postinfection; assay type: functional; outline: as §5
[33] = system: Mycobacterium tuberculosis; test: Antibacterial activity against Mycobacterium tuberculosis infected in GKO C57BL/6 mouse assessed as bacterial number in spleen at 25 mg/kg/day administered 14 days postinfection via oral gavage for nine consecutive days measured on day 24 postinfection; assay type: functional; outline: as §5

CC[C@@H](CO)NCCN[C@@H](CC)CO [ETHAMBUTOL]
MIC [1]: 2 µg/mL (≈ 9.79 µM)
MIC [2]: 32 µg/mL (≈ 157 µM)
MIC (Mycolicibacterium phlei): 2 µg/mL (≈ 9.79 µM)

CSSc1ccccn1
MIC [1]: 8 µg/mL (≈ 50.9 µM)
MIC [2]: 8 µg/mL (≈ 50.9 µM)
MIC (Mycolicibacterium phlei): 16 µg/mL (≈ 102 µM)
MIC (Staphylococcus aureus [3]): 2 µg/mL (≈ 12.7 µM)
MIC (Staphylococcus aureus [4]): 4 µg/mL (≈ 25.4 µM)
MIC (Staphylococcus aureus [5]): 2 µg/mL (≈ 12.7 µM)

CSSc1cccs1
MIC [1]: > 128 µg/mL
MIC [2]: 64 µg/mL (≈ 394 µM)
MIC (Mycolicibacterium phlei): > 128 µg/mL
MIC (Staphylococcus aureus [3]): 128 µg/mL (≈ 789 µM)
MIC (Staphylococcus aureus [4]): > 128 µg/mL
MIC (Staphylococcus aureus [5]): > 128 µg/mL

CSSc1cccc[n+]1[O-]
MIC [1]: 8 µg/mL (≈ 46.2 µM)
MIC [2]: 8 µg/mL (≈ 46.2 µM)
MIC [6]: 8 µg/mL (≈ 46.2 µM)
MIC (Mycolicibacterium phlei): 2 µg/mL (≈ 11.5 µM)
MIC (Staphylococcus aureus [3]): 2 µg/mL (≈ 11.5 µM)
MIC (Staphylococcus aureus [4]): 1 µg/mL (≈ 5.77 µM)
MIC (Staphylococcus aureus [5]): 0.5 µg/mL (≈ 2.89 µM)
Activity [7]: 99%
Activity [8]: Active
inhibition [9]: Active
Activity [10]: Active
Activity [11]: Active
Activity [12]: Active
Activity [13]: Active
Activity [14]: Active
Activity [15]: Active
Activity [16]: Active
Activity [17]: Active
Activity [18]: Active
Activity [19]: Active
Activity [20]: Active
Activity [21]: Active
Activity (Mus musculus [22]): Toxic
Activity (Mus musculus [23]): Toxic
Activity (Mus musculus [24]): Toxic
Activity (Mus musculus [25]): Non-toxic
MTD at 4 h [26]: 30 mg/kg
MTD at 6 h [27]: 30 mg/kg
MTD at 168 h [28]: 30 mg/kg
log10cfu [29]: 8.17
log10cfu [30]: 6.17
IC50 (MCF7): 350 nM
IC50 (A549): 220 nM
IC50 (HT-29): 1840 nM
IC50 [31]: 800 nM

CSSc1ccccc1
MIC [1]: > 128 µg/mL
MIC [2]: 64 µg/mL (≈ 410 µM)
MIC (Mycolicibacterium phlei): > 128 µg/mL
MIC (Staphylococcus aureus [3]): 128 µg/mL (≈ 819 µM)
MIC (Staphylococcus aureus [4]): > 128 µg/mL
MIC (Staphylococcus aureus [5]): > 128 µg/mL

NNC(=O)c1ccncc1 [ISONIAZID]
MIC [1]: 0.25 µg/mL (≈ 1.82 µM)
MIC [2]: 0.25 µg/mL (≈ 1.82 µM)
MIC (Mycolicibacterium phlei): 128 µg/mL (≈ 933 µM)
log10cfu [32]: 5.33
log10cfu [33]: 2.16

CC1=CC(=O)c2ccccc2C1=O
Activity [10]: Active
Activity [11]: Active
Activity [12]: Active
Activity [13]: Active
Activity [14]: Active
Activity [15]: Active
Activity [16]: Active
Activity [17]: Active
Activity [18]: Active
Activity [19]: Active
Activity [20]: Active
Activity [21]: Active
